Screening results: PubChem BioAssay, The Scripps Research Institute Molecular Screening Center
TDP2 absorb: human TDP2 enzyme inhibitors, primary screen, biochemical, epi absorbance, recombinant enzyme; Tyrosyl-DNA phosphodiesterase 2 (Homo sapiens), O95551; T5PNP hydrolysis, p-nitrophenol absorbance 415 nm; inhibition, % at 12.8 µM; 0.34% of 370,000 active; AID 720702, 2013;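 active = inhibition above the mean of all tested compounds plus 3 SD, set per campaign, cut at about 25% in these data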
Target sequence (O95551 whole entry, looked up): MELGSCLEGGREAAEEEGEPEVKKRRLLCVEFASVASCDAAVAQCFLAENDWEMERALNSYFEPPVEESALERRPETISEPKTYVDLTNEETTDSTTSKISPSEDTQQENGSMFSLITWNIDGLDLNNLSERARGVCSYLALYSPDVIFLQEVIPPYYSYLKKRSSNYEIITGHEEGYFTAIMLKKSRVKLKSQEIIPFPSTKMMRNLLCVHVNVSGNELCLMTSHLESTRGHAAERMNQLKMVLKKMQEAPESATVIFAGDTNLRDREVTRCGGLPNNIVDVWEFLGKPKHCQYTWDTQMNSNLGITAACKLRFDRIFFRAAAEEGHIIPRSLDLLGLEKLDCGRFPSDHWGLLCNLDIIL
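System – recombinant human TDP2 · Quantity – TDP2 enzyme at 120 nM final · Doses – single concentration, 12.8 µM nominal, with 1% DMSO · Incubation – 2 h at 37 °C · Measured by – epi absorbance of p-nitrophenol freed from T5PNP by hydrolysis · Read-out – % inhibition relative to enzyme-containing and enzyme-free wells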
UHRF1 MBD2 ctr: UHRF1 methylated DNA binding inhibitors, primary screen, counter-screen for MBD2 inhibitor project, biochemical, TR-FRET, human UHRF1, single concentration | E3 ubiquitin-protein ligase UHRF1 (Homo sapiens), Q96T88 | UHRF1 binding to methylated oligo | inhibition, % at 4.4 µM | 0.75% of 370,000 active; in the data active = inhibition above about 21%;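 note: UHRF1 SRA domain binding a hemimethylated CpG hairpin DNA probe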
MBD2 inh: inhibitors of MBD2 binding to methylated DNA, primary screen, biochemical, TR-FRET, DNA-binding domain, human; AID 686964, 2013; inhibition, % at 4.4 µM; 0.31% of 370,000 active; MBD2 binding to methylated oligonucleotide; in the data active = inhibition above about 13%
LEDGF integ inh: blockers of LEDGF/p75-dependent integrase strand transfer – biochemical, TR-FRET, high throughput, primary screen | 0.64% of 370,000 active | TR-FRET IN-LEDGF/p75 DNA integration, Eu/Cy5 | HIV-1 integrase (with human LEDGF/p75) | inhibition, % at 3.7 µM;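 active = inhibition above the screen-wide mean plus 3 SD, cut at about 13% in these data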;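 note: signal is the Cy5 over europium emission ratio at 671 and 618 nm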
A number is an active result; . = inactive. Most compounds without a hit are left out; they make up all but 1.6% or so of the library.

SMILES	TDP2 absorb	UHRF1 MBD2 ctr	MBD2 inh	LEDGF integ inh
CCCC#Cc1ccc2c(c1)O[C@@H](CN(C)Cc1ccc3c(c1)OCO3)[C@H](C)CN([C@@H](C)CO)S2(=O)=O	.	20.8	.	.
COc1ccc(S[C@]2(C(=O)N3CCCC3)CC(=O)N(C(=O)CCc3ccccc3)[C@@H]2c2ccc(OC)cc2)cc1	.	.	.	.
Cn1cccc1C=NNC(=O)c1cc(-c2ccc(Cl)cc2)n[nH]1	.	.	.	.
O=C(CSc1nc2ccccc2nc1N1CCCC1)N1CCN(C(c2ccccc2)c2ccccc2)CC1	.	.	.	.
CCOCc1nnc(NC(=O)CS(=O)(=O)c2ccc(C)cc2)s1	.	25.8	.	.
COc1ccccc1C(=O)N1CCN(C(=O)[C@H]2O[C@@H](n3cnc4c(N)ncnc43)[C@H](O)[C@@H]2O)CC1	.	24.1	.	.
CC(NC(=O)C(=S)N1CCN(C)CC1)c1ccccc1 (stereo not drawn)	.	20.8	.	.
NC(=O)Cn1c(=O)n(Cc2ccco2)c(=O)c2c3c(sc21)CCCCC3	.	20.8	.	.
COC(=O)[C@H](C(C)C)N1Cc2nnn(Cc3ccc(C)cc3)c2-c2cc(F)ccc2S1(=O)=O	.	.	.	.
O=C1NC[C@H](CCCCN2C[C@H](Cc3ccc(O)cc3)N(CCc3ccc(O)cc3)C(=O)C2=O)N(Cc2ccccc2)C1=O	.	22.1	.	.
CON1C(=O)CN(C(C)=O)C1c1ccc(Cl)cc1Cl (stereo not drawn)	.	.	.	.
CSC1=NSC2=NC(=O)/C(=C/c3coc4ccccc4c3=O)C(=N)N12	.	.	.	.
C/C=C/C=C/C(=O)N1C[C@H](C)N(C)C[C@H]1C	.	.	.	.
Cc1oc(-c2ccc(F)cc2)cc1-c1nn2c(-c3ccoc3C)nnc2s1	.	40.5	14.4	38.4
Nc1c(C(=O)Nc2ccc(Br)cc2)sc2nc(-c3ccco3)ccc12	.	.	.	14.6
O=C(CCN1C(=O)c2cccc3cccc(c23)C1=O)NCc1cccnc1	.	24.9	.	.
Cc1c(C(=O)N2CCCCC2)c(S(=O)(=O)N2c3ccccc3CC2C)c(C)n1C (stereo not drawn)	.	22.7	.	.
CCN(CC)C(=O)c1cccc(-c2csc(C(O)c3ccccc3)n2)c1 (stereo not drawn)	.	22.0	.	.
COC(=O)c1sccc1NC(=O)c1ccc(C)cc1	.	.	.	.
Cc1cc(Cl)ccc1OCCCC(=O)OCC(=O)c1c(N)n(C)c(=O)n(C)c1=O	.	.	.	.
COc1ccc(S[C@]2(C(=O)N3CCN(C(C)=O)CC3)CC(=O)N(C(=O)C3CC3)[C@@H]2c2ccc(OC)cc2)cc1	.	.	.	.
CCc1cc2c(nc1CC)CCCN2S(=O)(=O)c1cccs1	.	.	.	.
COc1ccc(C(=O)C2CCCN(C(=O)c3c4c(nn3C)CCCC4)C2)cc1F (stereo not drawn)	.	39.0	.	.
COc1ccc([N+](=O)[O-])cc1NC(=O)C(C)Sc1nc(C)c(C)c(C)n1 (stereo not drawn)	.	61.3	.	.
COc1ccc(NC(=O)Nc2ccccc2C(=O)N2CCCC2)cc1OC	.	.	.	.
SMILES	TDP2 absorb	UHRF1 MBD2 ctr	MBD2 inh	LEDGF integ inh
O=C(CCN1C(=O)C2C3C=CC(C3)C2C1=O)NCc1cccnc1 (stereo not drawn)	.	22.0	.	.
O=C(NC(Cc1ccccc1)C(=O)O)/C(=C\c1ccccc1F)NC(=O)c1ccccc1 (stereo not drawn)	.	.	.	.
CCCCc1nnn2c1C1c3cc(-c4cccnc4)ccc3CCN1C(=O)C2 (stereo not drawn)	.	.	.	.
O=C(c1ccco1)N1CCN(C(c2cccs2)c2nnnn2C2CCCCC2)CC1 (stereo not drawn)	.	86.0	.	.
Cc1ccc(S(=O)(=O)NC2CCCCC2)cc1C(=O)N1CCC(C(N)=O)CC1	.	67.2	.	.
COC(=O)[C@]12C[C@H](CC(=O)NCCCCc3ccccc3)C(=O)N(CCC3=CCCCC3)C1=C[C@H](C(C)C)O[C@@H]2C1CC1	.	.	.	.
COc1cc(C(C)=O)ccc1OCc1cn(CC(=O)c2ccc(O)cc2)nn1	.	21.2	.	.
C[C@H]1CN([C@@H](C)CO)S(=O)(=O)c2ccc(C#Cc3cccnc3)cc2O[C@@H]1CN(C)C(=O)Nc1ccc2c(c1)OCO2	.	22.0	.	.
CC(C)C[C@H]1CN(CCCC[C@@H]2CNC(=O)C(=O)N2CC2CCCCC2)C(=O)C(=O)N1CCc1ccccc1	.	21.4	.	.
COc1ccc(N(C(=O)c2ccco2)C(C(=O)NC2CCCC2)c2ccncc2)cc1OC (stereo not drawn)	.	23.1	.	.
Cc1ccc(/C=C2\SC(=S)N(NS(=O)(=O)c3ccc(C)cc3)C2=O)cc1	.	.	.	.
O=C(Cn1cc(COc2ccc(Br)cc2[N+](=O)[O-])nn1)c1ccc(O)cc1	.	23.9	.	.
COc1ccc(-c2nc3c(C)cc(Br)cn3c2Cc2cccc(F)c2)cc1OC	.	.	.	.
COc1ccc([N+](=O)[O-])cc1NC(=O)C(C)N1CCCC1 (stereo not drawn)	.	49.3	.	.
CCCCc1c(O)nc(SCC(=O)NCC2CCCO2)[nH]c1=O (stereo not drawn)	.	.	.	.
COc1ccc(-c2c(C)n([O-])c(C)c(C)[n+]2=O)cc1OC	.	23.1	.	.
CC(=O)c1ccc(OCc2cn(CC(=O)c3ccc(O)cc3)nn2)cc1	.	21.5	.	.
COc1cc2c(ccc3cc(OC)c(OC)c(O)c32)cc1O	.	52.5	26.9	36.4
COC(=O)c1sccc1NC(=O)Nc1ccccc1F	.	23.1	.	.
O=C1CCC(=O)N1c1ccc(-c2nc3sc4c(c3c(=O)o2)CCC4)cc1	.	.	.	.
O=S1(=O)CC(N2CCN(CCO)CC2)CN1Cc1cn(Cc2ccccc2)nn1 (stereo not drawn)	.	.	.	.
O=C(N[C@H](Cc1ccccc1)C(=O)NCCCc1ccccc1)[C@H]1O[C@@H](n2ccc(=O)[nH]c2=O)[C@H](O)[C@@H]1O	.	.	.	.
CCOc1ccc(CNC(=O)CCc2cn(C)c3ccccc23)cc1OC	.	58.6	.	.
N=C1C(=O)OCC1c1ccccc1NC(=O)c1ccc(F)cc1 (stereo not drawn)	.	50.9	.	.
Cc1ccc(NC(=O)CN2CCN(c3nc(-c4ccccc4)cs3)CC2)cc1C	.	.	.	.
CN1CCN(C(=S)C(=O)Nc2ccccc2)CC1	.	22.5	.	.
O=C(NCc1ccccc1)OCCN1C(=O)CCC12CCC(c1ccccc1)CC2 (stereo not drawn)	.	.	.	.
CC(C)C[C@@H](CN1CCC[C@@H]1CN1C(=O)C(=O)NC[C@@H]1Cc1ccccc1)N1C[C@H](Cc2ccccc2)N(CC2CCCCC2)C(=O)C1=O	.	54.3	.	.
O=C(NCc1ccccc1)c1cccc(OCC(=O)N2CCN(C(=O)c3ccco3)CC2)c1	.	21.4	.	.
